Here are results for 23 molecules from ChEMBL document CHEMBL1125104, “Long-acting dihydropyridine calcium antagonists. 5. Synthesis and structure-activity relationships for a series of 2-[[(N-substituted-heterocyclyl)ethoxy]methyl]-1,4-dihydropyridine calcium antagonists” (J Med Chem, 1990).

For data set [1], the species on record is Cavia porcellus. As to the kind of experiment: Concentration required to depress contraction in the Langendorff-perfused guinea pig heart. The format is functional. Put shortly:
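Langendorff-perfused guinea pig heart, in vitro. The negative inotropic effect is given as IC25, the concentration that depresses contraction by 25%.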

The nature of data set [2]: […] of rat aorta to […] of guinea pig. The format is functional.
For data set [3], the species on record is Rattus norvegicus. In words: Concentration required to block Ca+2-induced contraction of K+ depolarized rat aorta. The data set is classed as functional. The gist of the method: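 Isolated rat aorta depolarized with potassium; contraction triggered by added calcium. IC50 is the concentration that inhibits the calcium-induced contraction by 50%.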
In data set [4] the test system is Canis familiaris. In words: Coronary vasodilator activity in anesthetized dogs at the dose of 150 ug/kg (iv). The data set is classed as functional, Canis lupus familiaris.
Data set [5] can be described thus: Half life of the compound.

Usually IC50 stands for the midpoint of a concentration-inhibition curve. Low values mean greater potency in that assay, high ones weaker potency in that assay. The term half-life denotes the time in which the quantity being followed falls by half. High values mean slow loss, low ones fast loss.

`CCO/C(O)=C1\C(COCCN2C(=O)CNC2=O)=NC(C)=C(C(=O)OC)C1c1ccccc1Cl` (stereo not given): the pIC25 in data set [1] was 6.8. For the same molecule, the Selectivity index in data set [2] is 5. Also, in data set [3], the midpoint of inhibition, the IC50, lay at 31.6 nM.

`CCO/C(O)=C1\C(COCCn2nncc2C(N)=O)=NC(C)=C(C(=O)OC)C1c1ccccc1Cl` (stereo not given) returned a pIC25 in data set [1] of 6.3. In data set [2], the Selectivity index worked out at 5. In data set [3], this molecule showed an IC50 of 100 nM.

In the case of `CCO/C(O)=C1\C(COCCn2ccnn2)=NC(C)=C(C(=O)OC)C1c1cccc(Cl)c1Cl` (stereo not given), the pIC25 in data set [1] was 7.3. In data set [4], this molecule yielded a Decrease of 79%. This molecule also showed a half-life in data set [5] of 30 min. Moreover, the Selectivity index in data set [2] is on record as 10. Also, in data set [3], it took 5.01 nM to reach half-maximal inhibition (IC50).

`CCOC(=O)c1cn(CCOCC2=NC(C)=C(C(=O)OC)C(c3ccccc3Cl)/C2=C(\O)OCC)nn1` (stereo not given) had a pIC25 in data set [1] of 7. Also, in data set [2], the Selectivity index is reported as 2. In addition, in data set [3], inhibition was half-maximal at 50.1 nM (IC50).

In turn, `CCOC(=O)c1cnnn1CCOCC1=NC(C)=C(C(=O)OC)C(c2ccccc2Cl)/C1=C(\O)OCC` (stereo not given) showed a pIC25 in data set [1] of 6.9. Moreover, the Selectivity index in data set [2] came out at 1.3. Besides, the IC50 in data set [3] is 100 nM.

`CCO/C(O)=C1\C(COCCn2cc(N)nc2O)=NC(C)=C(C(=O)OC)C1c1ccccc1Cl` (stereo not given): the pIC25 in data set [1] is given as less than 6. The Selectivity index in data set [2] is greater than 32. Also, in data set [3], half-maximal inhibition (IC50) required 31.6 nM.

Molecule `CCO/C(O)=C1\C(COCCN2CC(=O)N=C2N)=NC(C)=C(C(=O)OC)C1c1ccccc1Cl` (stereo not given) yielded a pIC25 in data set [1] of 6.1. Further, in data set [2], the Selectivity index is recorded as 40. In data set [3], this molecule gave an IC50 of 20 nM.

As for `CCO/C(O)=C1\C(COCCn2c(N)cnc2O)=NC(C)=C(C(=O)OC)C1c1ccccc1Cl` (stereo not given), the pIC25 in data set [1] came to 6. Further, the Selectivity index in data set [2] is 6. This molecule also had an IC50 in data set [3] of 158 nM.

Regarding `CCO/C(O)=C1\C(COCCn2ccnn2)=NC(C)=C(C(=O)OC)C1c1ccccc1Cl` (stereo not given), in data set [1], the pIC25 was determined as 7.3. Moreover, in data set [2], the Selectivity index worked out at 3. In data set [3], this molecule showed an IC50 of 15.8 nM.

In the case of `CCO/C(O)=C1\C(COCCN2CC(=O)N(C)C2=O)=NC(C)=C(C(=O)OC)C1c1ccccc1Cl` (stereo not given), the pIC25 in data set [1] was 6.4. Also, the Selectivity index in data set [2] is 16. The IC50 in data set [3] was 25.1 nM.

The molecule `CCO/C(O)=C1\C(COCCn2cc(C(N)=O)nn2)=NC(C)=C(C(=O)OC)C1c1cccc(Cl)c1Cl` (stereo not given) yielded a pIC25 in data set [1] of 6.6. The molecule also gave a Decrease in data set [4] of 54%. The half-life in data set [5] came out at 20 min. Besides, the Selectivity index in data set [2] worked out at 80. Further, in data set [3], the IC50 is 3.16 nM.

`CCO/C(O)=C1\C(COCCn2nncc2C(N)=O)=NC(C)=C(C(=O)OC)C1c1cccc(Cl)c1Cl` (stereo not given) had a pIC25 in data set [1] of 6.5. For the same molecule, the Selectivity index in data set [2] is 20. The same molecule gave an IC50 in data set [3] of 15.8 nM.

`CCO/C(O)=C1\C(COCCN2CC(=O)N=C2N)=NC(C)=C(C(=O)OC)C1c1cccc(Cl)c1Cl` (stereo not given): the Decrease in data set [4] came out at 60%. The half-life in data set [5] is greater than 180 min.

Take `CCO/C(O)=C1\C(COCCN2CC(=O)NC2=O)=NC(C)=C(C(=O)OC)C1c1ccccc1Cl` (stereo not given): in data set [1], the pIC25 is listed as 6.3. In addition, the Selectivity index in data set [2] came out at 25. Inhibition in data set [3] was half-maximal at 20 nM (IC50).

Molecule `CCO/C(O)=C1\C(COCCn2cc(C(N)=O)nn2)=NC(C)=C(C(=O)OC)C1c1ccccc1Cl` (stereo not given) showed a pIC25 in data set [1] of less than 6. Besides, the Selectivity index in data set [2] is listed as greater than 50. Moreover, in data set [3], the half-inhibitory concentration (IC50) was 20 nM.

As to `CCO/C(O)=C1\C(COCCn2c(C)nc(C)c2C)=NC(C)=C(C(=O)OC)C1c1ccccc1Cl` (stereo not given), the pIC25 in data set [1] is reported as 7.5. Besides, the Selectivity index in data set [2] worked out at 6. This molecule also showed an IC50 in data set [3] of 5.01 nM.

Consider `CCO/C(O)=C1\C(COCCn2ccnc2C)=NC(C)=C(C(=O)OC)C1c1ccccc1Cl` (stereo not given), for which, in data set [1], the pIC25 is reported as 7.8. In addition, the Selectivity index in data set [2] was 6. In data set [3], the IC50 is 2.51 nM.

For `CCO/C(O)=C1\C(COCCN2CC(=O)NC2=O)=NC(C)=C(C(=O)OC)C1c1cccc(Cl)c1Cl` (stereo not given), the pIC25 in data set [1] is recorded as 7.1. For the same molecule, the Decrease in data set [4] came to 65%. This molecule came in with a half-life in data set [5] of 30 min. Also, in data set [2], the Selectivity index was determined as 25. In data set [3], this molecule showed an IC50 of 3.16 nM.

For `CCO/C(O)=C1\C(COCCn2cc(N)n(C)c2=O)=NC(C)=C(C(=O)OC)C1c1ccccc1Cl` (stereo not given), the pIC25 in data set [1] is on record as 6.2. Also, in data set [2], the Selectivity index came to 25. The same molecule showed an IC50 in data set [3] of 25.1 nM.

`CCO/C(O)=C1\C(COCCn2cnc3ccccc32)=NC(C)=C(C(=O)OC)C1c1ccccc1Cl` (stereo not given): the pIC25 in data set [1] was 7.2. Besides, in data set [2], the Selectivity index is 3. The same molecule had an IC50 in data set [3] of 20 nM.

On to `CCO/C(O)=C1\C(COCCN2CC(=O)N(C)C2=O)=NC(C)=C(C(=O)OC)C1c1cccc(Cl)c1Cl` (stereo not given), for which the pIC25 in data set [1] came to 7.2. The molecule further registered a Decrease in data set [4] of 50%. Also, the half-life in data set [5] amounted to 10 min.

In data set [1], `CCOC(=O)C1=C(COCCN)NC(C)=C(C(=O)OC)C1c1ccccc1Cl` (stereo not given) [AMLODIPINE] gave a pIC25 of 7.2. Further, in data set [2], the Selectivity index is 8. In data set [3], this molecule had a 50% inhibitory concentration (IC50) of 7.94 nM.

Consider `COC(=O)C1=C(C)NC(C)=C(C(=O)OC)C1c1ccccc1[N+](=O)[O-]` [NIFEDIPINE], for which the pIC25 in data set [1] was found to be 7.5. The same molecule returned a Decrease in data set [4] of 77%. The molecule further returned a half-life in data set [5] of 36 min. Also, in data set [2], the Selectivity index turned out to be 8.
